Data set [1] in a line: Toxicity assessed as haemolysis in chicken RBC. The class given is cell-based, Gallus gallus, Erythrocyte.
Data set [2] can be described thus: Cytotoxicity against MDCK cells. The class given is cell-based, Canis lupus familiaris. The following applies: dog. In short, it runs like this: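 Uninfected MDCK cells were exposed to compounds. CC50 is the concentration inhibiting 50% of MDCK cell growth relative to control.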
Data set [3] is described as follows: Antiviral activity against Influenza A virus (A/Weiss/43 (H1N1)) infected in MDCK cells assessed as inhibition of virus-induced cytopathic effect. The class given is functional, organism-based, Influenza A virus (A/Weiss/1943(H1N1)). In short, it runs like this:
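MDCK cells infected with influenza A/Weiss/43 (H1N1). Compounds were titrated at multiple doses after a primary single-dose screen. The read-out was protection from viral cytopathic effect, and EC50 is the concentration inhibiting 50% of cytopathic effect. Values are means of triplicate or of at least duplicate experiments.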
(Cytopathic effects are the visible damage that an infection or toxin causes in cultured cells.)

[4] abbreviates: Gallus gallus, Erythrocyte, read-out: IC50.

`COC(=O)[C@@]1(C)CCC[C@]2(C)c3cc(OC)ccc3C(=O)C[C@@H]12`: the IC50 (in general, the concentration that gives 50% inhibition) in data set [1] (setting [4]) came out at 3200 nM. Also, the CC50 (commonly the concentration at which the toxic effect on the cells reaches its halfway point) in data set [2] came to 67 µM. Further, the 50% effective concentration (EC50) (in general, the midpoint of the concentration-response curve) in data set [3] turned out to be 890 nM.
`CN(C(=O)C1(c2ccccc2)CCCC1)c1cccc(C#N)c1` returned a CC50 in data set [2] of 56 µM. For the same compound, in data set [3], the EC50 was found to be 730 nM.
On the same counts, the results for `CN(C(=O)C1(c2ccccc2)CCCC1)c1cccnc1` are more than 100 µM and 16400 nM.
On the same counts, the results for `CN(C(=O)C1(c2ccc(Cl)cc2)CCC1)c1ccccc1` are 24 µM and 270 nM.
On the same counts, the results for `CN(C(=O)C1(c2ccc(Cl)cc2)CCCCC1)c1ccccc1` are 7.4 µM and more than 10000 nM.
In data set [2], `CN(C(=O)C1(c2ccc(Cl)cc2)CCCC1)c1ccccc1` returned a CC50 of 21 µM. In data set [3], the concentration giving a half-maximal response (EC50) is 190 nM.
The compound `CN(C(=O)C1(c2ccccc2)CCCC1)c1cccc(Cl)c1` came in with a CC50 in data set [2] of 17 µM. In data set [3], the EC50 turned out to be 460 nM.
`CN(C(=O)C1(c2ccccc2)CCCC1)C1CCCCC1`: the CC50 in data set [2] was determined as 21 µM. Moreover, in data set [3], the EC50 is 450 nM.
With `CN(C(=O)C1(c2ccccc2)CCCC1)c1ccc(C#N)cc1`, the 50% cytotoxic concentration (CC50) in data set [2] was more than 100 µM. Moreover, the EC50 in data set [3] was found to be 98 nM.
On the same counts, the results for `COc1ccc(C2(C(=O)N(C)c3ccccc3)CCCC2)cc1` are 69 µM and 750 nM.
The matching figures for `CN(C(=O)C1(c2ccccc2)CCCC1)c1ccc(C(F)(F)F)cc1`: 21 µM and 2120 nM.
On the same counts, the results for `O=C(N1CCCc2ccccc21)C1(c2ccccc2)CCCC1` are 24 µM and more than 100000 nM.
In data set [2], `O=C(Nc1ccccc1)C1(c2ccccc2)CCCC1` showed a CC50 of more than 100 µM. For the same compound, the EC50 in data set [3] is more than 100000 nM.
On the same counts, the results for `CN(C(=O)C1(c2ccccc2)CCCC1)c1ccccc1` are 52 µM and 240 nM.
The compound `CCN(C(=O)C1(c2ccccc2)CCCC1)c1ccccc1` yielded a cytotoxic concentration (CC50) in data set [2] of 56 µM. The EC50 in data set [3] amounted to 260 nM.
Take `O=C(N(CCO)c1ccccc1)C1(c2ccccc2)CCCC1`: half-maximal cytotoxicity in data set [2] (CC50) was put at 79 µM. Further, the EC50 in data set [3] amounted to 580 nM.
On the same counts, the results for `CN(C(=O)C1(c2cccc(C(F)(F)F)c2)CCCC1)c1ccccc1` are 20 µM and 2260 nM.
The matching figures for `CN(C(=O)C1(c2ccccc2)CCCC1)c1ccc(Cl)cc1`: 20 µM and 80 nM.
On the same counts, the results for `CN(C(=O)C1(c2ccc(Cl)cc2)CC1)c1ccccc1` are 49 µM and 1860 nM.
Regarding `O=C(N1CCCCC1)C1(c2ccccc2)CCCC1`, the IC50 in data set [1] (setting [4]) turned out to be 2200 nM. The CC50 in data set [2] was more than 100 µM. The EC50 in data set [3] is 2100 nM.
With `O=C(N1CCOCC1)C1(c2ccccc2)CCCC1`, the IC50 entry in data set [1] (erythrocyte) is “Not Active”. The same compound registered a cytotoxic concentration (CC50) in data set [2] of more than 100 µM. Besides, the EC50 in data set [3] was 27900 nM.
Turning to `CN(C(=O)C1(c2ccccc2)CCCC1)c1ccccc1Cl`, the CC50 in data set [2] turned out to be 23 µM. Moreover, in data set [3], the EC50 was 180 nM.
Consider `CC1(C)C[C@H](O)C[C@](C)(CNC(=O)c2cc(Cl)ccc2O)C1`, for which, in data set [1] (setting [4]), the IC50 was 530 nM. This compound showed a CC50 in data set [2] of more than 50 µM. In addition, in data set [3], the EC50 amounted to 60 nM.

(Values after ChEMBL document CHEMBL1158631, “Discovery of novel 1-phenyl-cycloalkane carbamides as potent and selective influenza fusion inhibitors” (Bioorg Med Chem Lett, 2010).)
